Shown are actives, neighbours in structure and some others; about 5.9% of the full set was active somewhere.
KDM4C inh: KDM4C (human) demethylase inhibition | Q9H3R0 | GST-KDM4C 2-372, H3K9me3 peptide, LANCE TR-FRET | inhibition, % at 12.5 µM | actives 0.15% (n = 96,000) | AID 720574;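 active = mean replicate inhibition above about 25%, with at least 55% of replicates also reaching it, limit read from the data, passing the limit was not always enough; inconclusive = only one of those two conditions met; inactive = neither condition met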
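material = GST-tagged GASC-1 (JMJD2C) catalytic fragment, aa 2-372 | amount = enzyme final amount 10 nM | medium = HEPES buffer, pH 7.5, plus ascorbate | also added = H3K9me3 peptide substrate, Fe(II), 2-oxoglutarate | dosing = single dose | times = 30 min demethylation and 1 h detection at room temperature | detection = LANCE TR-FRET | read-out basis = Fall in 671/618 emission ratio as inhibition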
Pf Dd2 inh: P. falciparum Dd2 growth inhibition; SYBR Green, 72 h; active compounds read low; activity change, % at 10 µM; actives 2.3% (n = 94,000); in the data active = activity change below about -80%; inconclusive = no clear call, values can overlap the other calls
IDH1 mut inh: IDH1 R132H (human) inhibition | inhibition, % at 10 µM | AID 624101 | O75874 | IDH1 R132H reductase, diaphorase/resazurin fluorescence, 60 min | actives 0.18% (n = 70,000); in the data active = inhibition above about 34%; inconclusive = no clear call, values can overlap the other calls; inactive = below about 11%
Target sequence (O75874 whole entry R132H): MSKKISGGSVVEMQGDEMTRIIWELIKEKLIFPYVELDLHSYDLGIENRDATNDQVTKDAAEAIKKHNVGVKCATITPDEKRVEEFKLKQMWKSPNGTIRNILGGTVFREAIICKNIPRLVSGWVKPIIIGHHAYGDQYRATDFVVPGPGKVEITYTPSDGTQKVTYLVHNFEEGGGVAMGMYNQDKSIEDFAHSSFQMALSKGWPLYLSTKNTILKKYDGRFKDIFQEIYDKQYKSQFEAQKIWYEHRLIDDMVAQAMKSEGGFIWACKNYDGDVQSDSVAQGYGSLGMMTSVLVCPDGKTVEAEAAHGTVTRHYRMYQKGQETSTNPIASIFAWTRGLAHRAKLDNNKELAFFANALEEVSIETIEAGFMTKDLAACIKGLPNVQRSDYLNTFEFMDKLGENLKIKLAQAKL
T cruzi growth-1: blocks T. cruzi growth in NIH3T3 culture. actives 5.9% (n = 77,000). T. cruzi beta-gal in NIH3T3, GalScreen luminescence, 90 h. AID 624255. inhibition, % at 8.34 µM;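 active = mean inhibition above about 93%, with at least 55% of replicates each passing it, limit read from the data, passing the limit was not always enough; inconclusive = only one of those two conditions holds; inactive = neither condition holds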
T cruzi growth-2: blocks T. cruzi growth in NIH3T3 host cells; shares compounds with T cruzi growth-1; AID 651739; actives 72% (n = 5,600); T. cruzi beta-gal in NIH3T3, GalScreen luminescence, 90 h; inhibition, % at 8.35 µM;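 active = mean replicate inhibition above about 95% and at least 55% of replicates individually reaching it, limit read from the data; inconclusive = only one of the two criteria is met; inactive = neither criterion is met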
T cruzi growth-3: inhibitors of T. cruzi proliferation. shares compounds with T cruzi growth-1. T. cruzi beta-gal in NIH3T3, GalScreen luminescence, 90 h. inhibition, % at 2.09 µM. actives 21% (n = 5,600);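 active = mean inhibition above about 95%, with at least 55% of replicates also reaching it, limit read from the data; inconclusive = meets just one of the two conditions; inactive = meets neither condition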
3T3 cytotox: cytotoxicity in mouse NIH/3T3 fibroblasts; actives 14% (n = 5,600); shares compounds with T cruzi growth-1; AID 651742; cytotoxicity (signal decrease), % at 8.35 µM; NIH/3T3 viability, CellTiter-Glo ATP luminescence, 90 h;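 active = mean signal decrease across replicates above about 35% based on untreated-well scatter, with enough replicates individually passing, limit read from the data; inconclusive = no rule stated though some were filed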
3T3 cytotox 2: NIH/3T3 (mouse) viability loss | shares compounds with T cruzi growth-1 | NIH/3T3 viability, CellTiter-Glo ATP luminescence, 90 h | inhibition, % at 24.9 µM | actives 56% (n = 5,600) | AID 651744;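 active = mean loss of cell viability signal at or above a set limit, and enough replicates individually reaching it; inconclusive = meets only the mean limit or only the replicate share; inactive = meets neither condition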
Large screens that a line does not name were inactive (follow-up assays come after a bar, where shown).

Cc1ccccc1-c1ccc([C@@H]2[C@@H](CO)N3CCCCN(C(=O)Nc4ccc(F)cc4)C[C@@H]23)cc1	none (no result: IDH1 mut inh)
C[C@@H]1CN([C@H](C)CO)C(=O)c2cc(NC(=O)c3ccncc3)ccc2O[C@@H](C)CCCCO[C@@H]1CN(C)S(=O)(=O)c1ccc(Cl)cc1	Pf Dd2 inh inconclusive, T cruzi growth-1 inconclusive (no result: IDH1 mut inh) | T cruzi growth-2 95 | T cruzi growth-3 inactive | 3T3 cytotox inactive | 3T3 cytotox 2 inactive
CCS(=O)(=O)N1[C@H](C#N)[C@@H](c2ccc(-c3cccc(F)c3)cc2)[C@@H]1CO	none (no result: IDH1 mut inh)
C[C@@H]1CN([C@@H](C)CO)C(=O)c2cccc(NC(=O)CCCCCC(=O)Nc3ccccc3N)c2O[C@H]1CN(C)C	none (no result: T cruzi growth-1)
COc1cccc(C#Cc2ccc3c(c2)O[C@@H](CN(C)S(=O)(=O)c2ccccc2F)[C@H](C)CN([C@@H](C)CO)S3(=O)=O)c1	T cruzi growth-1 122.6 | T cruzi growth-2 109.5 | T cruzi growth-3 98.4 | 3T3 cytotox inactive | 3T3 cytotox 2 41.9
COCC#Cc1ccc([C@@H]2[C@@H](CO)N3CCCCN(C(=O)CN(C)C)C[C@@H]23)cc1	T cruzi growth-1 98.8 (no result: IDH1 mut inh) | T cruzi growth-2 inactive | T cruzi growth-3 inactive | 3T3 cytotox inactive | 3T3 cytotox 2 inactive
O=C(CCCCCC(=O)N/N=C/CCC1CCCCC1)NO	none (no result: KDM4C inh, Pf Dd2 inh, T cruzi growth-1)
Cc1nc(SCC(=O)Nc2cc(C(F)(F)F)ccc2Cl)nc2c1CCCC2	none (no result: KDM4C inh, Pf Dd2 inh, T cruzi growth-1)
C[C@@H]1CCCCO[C@@H](CN(C)C(=O)NC2CCCCC2)[C@H](C)CN([C@@H](C)CO)C(=O)c2cc(NC(=O)Nc3ccccc3)ccc2O1	none
COCC#Cc1ccc([C@@H]2[C@H]3CN(S(=O)(=O)c4ccc(OC)cc4)CCCCN3[C@H]2CO)cc1	T cruzi growth-1 99 (no result: IDH1 mut inh) | T cruzi growth-2 100 | T cruzi growth-3 inactive | 3T3 cytotox inactive | 3T3 cytotox 2 31
Cc1ccc(-c2ccc([C@H]3[C@@H](CO)N4CCCCN(S(=O)(=O)c5cccc(C)c5)C[C@@H]34)cc2)cc1	none (no result: KDM4C inh, IDH1 mut inh)
O=C(c1cccc(F)c1)N1CCCCN2[C@H](C1)[C@@H](c1ccc(-c3ccncc3)cc1)[C@@H]2CO	none (no result: IDH1 mut inh)
COc1ccc(CN(C)C[C@H]2OCCCC[C@H](C)Oc3ccc(NS(=O)(=O)c4ccccc4)cc3C(=O)N([C@@H](C)CO)C[C@H]2C)cc1	T cruzi growth-1 103.3 (no result: IDH1 mut inh) | T cruzi growth-2 108.9 | T cruzi growth-3 inactive | 3T3 cytotox inactive | 3T3 cytotox 2 89.5
COc1ccc(NC(=O)N(C)C[C@H]2Oc3cc(C#CCC(C)C)ccc3S(=O)(=O)N([C@H](C)CO)C[C@@H]2C)cc1	none
C[C@@H]1CN([C@H](C)CO)S(=O)(=O)c2ccc(/C=C/c3ccccc3)cc2O[C@@H]1CN(C)C(=O)Nc1cccc(F)c1	T cruzi growth-1 124.1 | T cruzi growth-2 101.4 | T cruzi growth-3 108.3 | 3T3 cytotox inactive | 3T3 cytotox 2 inactive
O=C(C[C@H]1C[C@H]2c3cc(NC(=O)NC4CCCC4)ccc3O[C@H]2[C@@H](CO)O1)NCc1ccc(Cl)cc1	T cruzi growth-1 105 | T cruzi growth-2 inactive | T cruzi growth-3 inactive | 3T3 cytotox inactive | 3T3 cytotox 2 inactive
CC(C)C(NS(=O)(=O)c1ccccc1F)C(=O)O (configuration not stated)	none (no result: KDM4C inh, Pf Dd2 inh, T cruzi growth-1)
CC(C)(O)C#Cc1ccccc1C(=O)NC(Cc1c[nH]c2ccccc12)C(=O)O (configuration not stated)	none (no result: KDM4C inh, Pf Dd2 inh, T cruzi growth-1)
COc1ccc(C#Cc2ccc([C@@H]3[C@@H](CO)N4CCCCN(C(=O)Nc5ccccc5)C[C@H]34)cc2)cc1	none (no result: IDH1 mut inh)
CCCC#Cc1ccc2c(c1)O[C@@H](CN(C)Cc1ccc3c(c1)OCO3)[C@@H](C)CN([C@H](C)CO)S2(=O)=O	T cruzi growth-1 109 (no result: Pf Dd2 inh) | T cruzi growth-2 inactive | T cruzi growth-3 105 | 3T3 cytotox inactive | 3T3 cytotox 2 103

Screening results from PubChem BioAssay.
